From ChEMBL document CHEMBL5303300, “EUbOPEN Chemogenomics Library - Multiplex” (2023)
Where “and” joins values, the source holds several entries; their conditions need not be identical. Equal values may be shown once.

Test system: HEK-293T
Assay: Multiplex assay against HEK293T
Format: toxicity, cell-based
Conditions: human, number of replicates 2
Summary of the method: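 Live cells carried four stains from seeding: Hoechst33342, BioTracker Green Microtubule Cytoskeleton Dye, MitoTracker Red and Annexin V Alexa Fluor 680. They were imaged on a CQ1 microscope at 37°C and 5% CO2 after compound addition. Using CellPathfinder machine-learning gating, cells were split into Hoechst high-intensity objects or normal cells, normal cells into healthy, pyknosed or fragmented nuclei, and pyknosed cells into mitotic or apoptotic; tubulin, mitochondrial-mass and membrane-permeability phenotypes are per cents of healthy-nucleus cells.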

[1] = 12 h, 1 µM, compound concentration 1 uM
[2] = 12 h, 10 µM, compound concentration 10 uM
[3] = 24 h, 1 µM, compound concentration 1 uM
[4] = 24 h, 10 µM, compound concentration 10 uM
[5] = 48 h, 1 µM, compound concentration 1 uM
[6] = 48 h, 10 µM, compound concentration 10 uM

C=CC(=O)Nc1ccc2[nH]c(=O)n(C3CCN(Cc4ccc(-c5ccc6c(c5)NC(=O)CO6)cc4)CC3)c2c1 [RL2578]
Population Apoptotic (%) [1]: 38% and 52%
Population Fragmented Nuclei (%) [1]: 3%
Population Healthy Nuclei (%) [1]: 85%
Population Hoechst High Intensity Objects (%) [1]: 8% and 6%
Population Membrane Permeable-Phenotype (%) [1]: 4% and 5%
Population Mitochondria Different-Phenotype (%) [1]: 17%
Population Mitotic Cells (%) [1]: 61% and 47%
Population Normal (%) [1]: 91% and 93%
Population Pyknosed Nuclei (%) [1]: 10% and 11%
Population Tubulin-Different-Phenotype (%) [1]: 66% and 57%
Total Cell Count [1]: 749 and 364
Population Apoptotic (%) [2]: 39% and 60%
Population Fragmented Nuclei (%) [2]: 2% and 1%
Population Healthy Nuclei (%) [2]: 92% and 89%
Population Hoechst High Intensity Objects (%) [2]: 6% and 10%
Population Membrane Permeable-Phenotype (%) [2]: 10% and 6%
Population Mitochondria Different-Phenotype (%) [2]: 39%
Population Mitotic Cells (%) [2]: 60% and 40%
Population Normal (%) [2]: 93% and 89%
Population Pyknosed Nuclei (%) [2]: 4% and 8%
Population Tubulin-Different-Phenotype (%) [2]: 97% and 96%
Total Cell Count [2]: 579 and 597
Population Apoptotic (%) [3]: 44% and 59%
Population Fragmented Nuclei (%) [3]: 6% and 4%
Population Healthy Nuclei (%) [3]: 86% and 88%
Population Hoechst High Intensity Objects (%) [3]: 4%
Population Membrane Permeable-Phenotype (%) [3]: 4% and 3%
Population Mitochondria Different-Phenotype (%) [3]: 7% and 9%
Population Mitotic Cells (%) [3]: 56% and 40%
Population Normal (%) [3]: 95%
Population Pyknosed Nuclei (%) [3]: 6% and 7%
Population Tubulin-Different-Phenotype (%) [3]: 42% and 38%
Total Cell Count [3]: 1138 and 534
Population Apoptotic (%) [4]: 53% and 81%
Population Fragmented Nuclei (%) [4]: 3% and 4%
Population Healthy Nuclei (%) [4]: 93% and 90%
Population Hoechst High Intensity Objects (%) [4]: 8% and 9%
Population Membrane Permeable-Phenotype (%) [4]: 5% and 2%
Population Mitochondria Different-Phenotype (%) [4]: 35% and 46%
Population Mitotic Cells (%) [4]: 46% and 18%
Population Normal (%) [4]: 91% and 90%
Population Pyknosed Nuclei (%) [4]: 2% and 4%
Population Tubulin-Different-Phenotype (%) [4]: 90% and 94%
Total Cell Count [4]: 626 and 621
Population Apoptotic (%) [5]: 16% and 19%
Population Fragmented Nuclei (%) [5]: 15% and 13%
Population Healthy Nuclei (%) [5]: 81% and 82%
Population Hoechst High Intensity Objects (%) [5]: 8% and 7%
Population Membrane Permeable-Phenotype (%) [5]: 6% and 4%
Population Mitochondria Different-Phenotype (%) [5]: 0% and 2%
Population Mitotic Cells (%) [5]: 83% and 80%
Population Normal (%) [5]: 91% and 92%
Population Pyknosed Nuclei (%) [5]: 2% and 3%
Population Tubulin-Different-Phenotype (%) [5]: 18% and 21%
Total Cell Count [5]: 2736 and 1194
Population Apoptotic (%) [6]: 32% and 60%
Population Fragmented Nuclei (%) [6]: 11% and 7%
Population Healthy Nuclei (%) [6]: 84% and 86%
Population Hoechst High Intensity Objects (%) [6]: 13%
Population Membrane Permeable-Phenotype (%) [6]: 3% and 1%
Population Mitochondria Different-Phenotype (%) [6]: 15% and 25%
Population Mitotic Cells (%) [6]: 67% and 40%
Population Normal (%) [6]: 86%
Population Pyknosed Nuclei (%) [6]: 4% and 6%
Population Tubulin-Different-Phenotype (%) [6]: 71% and 82%
Total Cell Count [6]: 795 and 718

C[C@@H]1CC[C@@]2(OC1)O[C@H]1[C@@H](O)[C@H]3[C@@H]4CC[C@H]5C[C@@H](O[C@@H]6O[C@H](CO)[C@H](O[C@@H]7O[C@H](CO)C(O)[C@H](O[C@@H]8OC[C@@H](O)[C@H](O)[C@H]8O)[C@H]7O[C@@H]7O[C@H](CO)[C@H](O)[C@H](O[C@@H]8O[C@H](CO)[C@@H](O)[C@H](O)[C@H]8O)[C@H]7O)[C@H](O)[C@H]6O)[C@H](O)C[C@]5(C)[C@H]4CC[C@]3(C)[C@H]1[C@@H]2C (some centres undefined) [DIGITONIN]
Population Apoptotic (%) [2]: 61% and 33% and 40% and 57%
Population Fragmented Nuclei (%) [2]: 7% and 2% and 3% and 6%
Population Healthy Nuclei (%) [2]: 79% and 88% and 83% and 81%
Population Hoechst High Intensity Objects (%) [2]: 10% and 5% and 4% and 8%
Population Membrane Permeable-Phenotype (%) [2]: 1% and 3%
Population Mitochondria Different-Phenotype (%) [2]: 14% and 13% and 16% and 17%
Population Mitotic Cells (%) [2]: 38% and 66% and 59% and 42%
Population Normal (%) [2]: 89% and 94% and 95% and 91%
Population Pyknosed Nuclei (%) [2]: 13% and 8% and 12% and 11%
Population Tubulin-Different-Phenotype (%) [2]: 50% and 43% and 44% and 49%
Total Cell Count [2]: 558 and 637 and 534 and 641
Population Apoptotic (%) [4]: 44% [middle of 4 runs]
Population Fragmented Nuclei (%) [4]: 5% and 8% and 2% and 10%
Population Healthy Nuclei (%) [4]: 86% and 81% and 90%
Population Hoechst High Intensity Objects (%) [4]: 7% and 9% and 6% and 8%
Population Membrane Permeable-Phenotype (%) [4]: 3% and 2%
Population Mitochondria Different-Phenotype (%) [4]: 4% and 2% and 7% and 3%
Population Mitotic Cells (%) [4]: 67% and 34% and 68% and 55%
Population Normal (%) [4]: 92% and 90% and 93% and 91%
Population Pyknosed Nuclei (%) [4]: 8% and 9% and 6%
Population Tubulin-Different-Phenotype (%) [4]: 26% and 22% and 28% and 17%
Total Cell Count [4]: 1037 and 963 and 742 and 1134
Population Apoptotic (%) [6]: 13% and 14% and 23% and 21%
Population Fragmented Nuclei (%) [6]: 13% and 15% and 10% and 17%
Population Healthy Nuclei (%) [6]: 83% and 79% and 85% and 80%
Population Hoechst High Intensity Objects (%) [6]: 10% and 9% and 11%
Population Membrane Permeable-Phenotype (%) [6]: 5% and 3% and 2%
Population Mitochondria Different-Phenotype (%) [6]: 0%
Population Mitotic Cells (%) [6]: 86% and 85% and 76% and 78%
Population Normal (%) [6]: 89% and 90% and 88%
Population Pyknosed Nuclei (%) [6]: 3% and 4% and 2%
Population Tubulin-Different-Phenotype (%) [6]: 13% and 5% and 14% and 6%
Total Cell Count [6]: 2746 and 2725 and 1654 and 2990

CCCCOc1c(C(=O)c2c(F)cc(C)cc2F)c[nH]c2nncc1-2
Population Apoptotic (%) [1]: 54% and 43%
Population Fragmented Nuclei (%) [1]: 3% and 2%
Population Healthy Nuclei (%) [1]: 87% and 86%
Population Hoechst High Intensity Objects (%) [1]: 7% and 6%
Population Membrane Permeable-Phenotype (%) [1]: 3% and 4%
Population Mitochondria Different-Phenotype (%) [1]: 11% and 7%
Population Mitotic Cells (%) [1]: 45% and 56%
Population Normal (%) [1]: 92% and 93%
Population Pyknosed Nuclei (%) [1]: 9% and 11%
Population Tubulin-Different-Phenotype (%) [1]: 58% and 46%
Total Cell Count [1]: 782 and 748
Population Apoptotic (%) [2]: 50% and 64%
Population Fragmented Nuclei (%) [2]: 3%
Population Healthy Nuclei (%) [2]: 85% and 81%
Population Hoechst High Intensity Objects (%) [2]: 10% and 11%
Population Membrane Permeable-Phenotype (%) [2]: 7% and 4%
Population Mitochondria Different-Phenotype (%) [2]: 17%
Population Mitotic Cells (%) [2]: 50% and 35%
Population Normal (%) [2]: 89% and 88%
Population Pyknosed Nuclei (%) [2]: 11% and 14%
Population Tubulin-Different-Phenotype (%) [2]: 77% and 74%
Total Cell Count [2]: 766 and 710
Population Apoptotic (%) [3]: 34% and 50%
Population Fragmented Nuclei (%) [3]: 7% and 5%
Population Healthy Nuclei (%) [3]: 85%
Population Hoechst High Intensity Objects (%) [3]: 10% and 11%
Population Membrane Permeable-Phenotype (%) [3]: 1% and 3%
Population Mitochondria Different-Phenotype (%) [3]: 4% and 5%
Population Mitotic Cells (%) [3]: 65% and 50%
Population Normal (%) [3]: 89% and 88%
Population Pyknosed Nuclei (%) [3]: 7% and 8%
Population Tubulin-Different-Phenotype (%) [3]: 32% and 46%
Total Cell Count [3]: 1018 and 1015
Population Apoptotic (%) [4]: 59% and 67%
Population Fragmented Nuclei (%) [4]: 5%
Population Healthy Nuclei (%) [4]: 82% and 83%
Population Hoechst High Intensity Objects (%) [4]: 9% and 10%
Population Membrane Permeable-Phenotype (%) [4]: 3% and 2%
Population Mitochondria Different-Phenotype (%) [4]: 5%
Population Mitotic Cells (%) [4]: 40% and 32%
Population Normal (%) [4]: 90% and 89%
Population Pyknosed Nuclei (%) [4]: 11%
Population Tubulin-Different-Phenotype (%) [4]: 57% and 52%
Total Cell Count [4]: 954 and 851
Population Fragmented Nuclei (%) [5]: 17% and 10%
Population Healthy Nuclei (%) [5]: 79% and 86%
Population Hoechst High Intensity Objects (%) [5]: 16%
Population Membrane Permeable-Phenotype (%) [5]: 4% and 2%
Population Mitochondria Different-Phenotype (%) [5]: 1% and 2%
Population Mitotic Cells (%) [5]: 88% and 65%
Population Normal (%) [5]: 83%
Population Pyknosed Nuclei (%) [5]: 2% and 3%
Population Tubulin-Different-Phenotype (%) [5]: 24% and 36%
Total Cell Count [5]: 1720 and 1259
Population Apoptotic (%) [6]: 41% and 63%
Population Fragmented Nuclei (%) [6]: 13% and 10%
Population Healthy Nuclei (%) [6]: 82% and 86%
Population Hoechst High Intensity Objects (%) [6]: 12%
Population Membrane Permeable-Phenotype (%) [6]: 4% and 1%
Population Mitochondria Different-Phenotype (%) [6]: 4% and 5%
Population Mitotic Cells (%) [6]: 58% and 36%
Population Normal (%) [6]: 87%
Population Pyknosed Nuclei (%) [6]: 3% and 2%
Population Tubulin-Different-Phenotype (%) [6]: 46% and 47%
Total Cell Count [6]: 1114 and 939
